Experiments:
[1] = Acute toxicity in po dosed ICR mouse assessed as animal survival administered as single dose and observed for 7 days; format: organism-based; details: in vivo, time 7 day
Procedure, shortened: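 Female ICR mice (18 to 21 g), ten animals, given one oral dose of 1.5 g/kg. The number surviving was recorded after 7 days of observation.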

Vero = experiment: Cytotoxicity against African green monkey Vero cells incubated for 48 hrs by MTT assay; details: Chlorocebus sabaeus
[2] = Oral bioavailability in Sprague-Dawley rat at 30 mg/kg; format: ADME, organism-based; details: in vivo
Procedure, shortened: (§1)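 Male SD rats (180–200 g), three per route, dosed as free base content. Oral formulation in 0.5% carboxymethyl cellulose; intravenous formulation in normal saline. Sampling at 5, 15, 30 min and 1, 1.5, 2, 4, 6, 8, 12, 24 h; plasma kept at -80 °C. Non-compartmental parameters; F = (AUCpo×dose iv)/(AUCiv×dose po).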

[3] = AUC(0 to t) in Sprague-Dawley rat plasma at 30 mg/kg, po measured up to 24 hrs; format: ADME, organism-based; set-up: route oral, dose 30 mg/kg, time <=24; procedure, shortened: as §1
[4] = Mean residence time (0 to infinity) in Sprague-Dawley rat at 30 mg/kg, po measured up to 24 hrs; format: ADME, organism-based; details: in vivo; procedure, shortened: as §1
[5] = Metabolic stability in mouse liver microsomes assessed as parent compound remaining at 10 micromol/L measured after 30 mins in presence of NADPH generating system by LC-MS/MS analysis; format: ADME, Microsome; details: dose 10 µmol/L, read-out: Stabilty
Procedure, shortened: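 Mouse liver microsomes (0.5 mg/mL protein), compound at 10 μmol/L, in Tris-HCl with an NADPH-generating system that starts the reaction. Incubated in duplicate at 37 °C for 30 min; stopped with ice-cold acetonitrile containing internal standard. Supernatant analysed by LC-MS/MS; remaining amount normalised to time zero. Inactivated microsomes served as negative control.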

[6] = Genotoxicity in Salmonella typhimurium TA100 incubated for 48 to 72 hrs by mini-Ames test; format: toxicity; details: salmonella enterica subsp. enterica serovar typhimurium; time 48-72 hrs
Procedure, shortened: (§2)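 Mini-Ames test with Salmonella typhimurium TA98 and TA100, with 10% S9 mix or PBS, in top agar poured onto minimal agar in 6-well plates. Up to 1000 μg/well; DMSO solvent control. Incubated 37 °C for 48–72 h; revertants counted manually. Called positive at a dose-related increase of at least 2-fold over the solvent control.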

[7] = Plasma protein binding in dog at 5 uM after 5 hrs by LC-MS/MS based equilibrium dialysis method; format: ADME, cell-free, Canis lupus familiaris; details: read-out: PPB (converted)
Procedure, shortened: (§3)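 Equilibrium dialysis: compound spiked at 5 μM (1% DMSO) into pre-warmed 37 °C plasma, dialysed against phosphate buffer (1% DMSO) for 5 h at 37 °C with shaking at 100 rpm. Both compartments analysed by LC-MS/MS.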

[8] = Plasma protein binding in monkey at 5 uM after 5 hrs by LC-MS/MS based equilibrium dialysis method; format: ADME, cell-free, Macaca mulatta; details: rhesus monkey, read-out: PPB (converted); procedure, shortened: as §3
[9] = Elimination half-life in Sprague-Dawley rat plasma at 3 mg/kg, iv measured up to 24 hrs; format: ADME, organism-based; details: read-out: beta t1/2 (converted); procedure, shortened: as §1
[10] = AUC(0 to infinity) in Sprague-Dawley rat plasma at 3 mg/kg, iv measured up to 24 hrs; format: ADME, organism-based; set-up: route intravenous, dose 3 mg/kg, time <=24; procedure, shortened: as §1
[11] = Plasma protein binding in mouse at 5 uM after 5 hrs by LC-MS/MS based equilibrium dialysis method; format: ADME, cell-free; details: read-out: PPB (converted); procedure, shortened: as §3
[12] = Plasma protein binding in rat at 5 uM after 5 hrs by LC-MS/MS based equilibrium dialysis method; format: ADME, cell-free; details: read-out: PPB (converted); procedure, shortened: as §3
[13] = Tmax in Sprague-Dawley rat plasma at 30 mg/kg, po measured up to 24 hrs; format: ADME, organism-based; procedure, shortened: as §1
[14] = AUC(0 to t) in Sprague-Dawley rat plasma at 3 mg/kg, iv measured up to 24 hrs; format: ADME, organism-based; set-up: route intravenous, dose 3 mg/kg, time <=24; procedure, shortened: as §1
[15] = Elimination half-life in Sprague-Dawley rat plasma at 30 mg/kg, po measured up to 24 hrs; format: ADME, organism-based; details: read-out: beta t1/2 (converted); procedure, shortened: as §1
[16] = Cmax in Sprague-Dawley rat plasma at 3 mg/kg, iv measured up to 24 hrs; format: ADME, organism-based; set-up: route intravenous, dose 3 mg/kg, time <=24; procedure, shortened: as §1
[17] = AUC(0 to infinity) in Sprague-Dawley rat plasma at 30 mg/kg, po measured up to 24 hrs; format: ADME, organism-based; set-up: route oral, dose 30 mg/kg, time <=24; procedure, shortened: as §1
[18] = Cmax in Sprague-Dawley rat plasma at 30 mg/kg, po measured up to 24 hrs; format: ADME, organism-based; set-up: route oral, dose 30 mg/kg, time <=24; procedure, shortened: as §1
[19] = Genotoxicity in Salmonella typhimurium TA98 incubated for 48 to 72 hrs by mini-Ames test; format: toxicity; details: salmonella enterica subsp. enterica serovar typhimurium; time 48-72 hrs; procedure, shortened: as §2
[20] = Apparent permeability in human Caco-2 cells at 50 uM after 1 hr by UPLC analysis; format: ADME, cell-based
Procedure, shortened: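 Caco-2 cells grown 21 days on Transwell inserts (0.4 µm pores) into monolayers with TEER above 500 Ω×cm² before and after transport. Compound at 50 µM added apically, 1 h at 37 °C. Transported compound quantified by UPLC; Papp = (dQ/dt)/(C0×A).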

[21] = Mean residence time (0 to infinity) in Sprague-Dawley rat at 3 mg/kg, iv measured up to 24 hrs; format: ADME, organism-based; details: in vivo; procedure, shortened: as §1
[22] = target: Voltage-gated inwardly rectifying potassium channel KCNH2 (Homo sapiens, UniProt Q12809); experiment: Inhibition of human ERG expressed in CHO cells by manual patch clamp assay; format: cell-based
Procedure, shortened: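 CHO cells stably expressing hERG, cultured at least 24 h, then recorded by whole-cell voltage-clamp patch clamp.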

[23] = Plasma protein binding in human at 5 uM after 5 hrs by LC-MS/MS based equilibrium dialysis method; format: ADME, cell-free; details: read-out: PPB (converted); procedure, shortened: as §3
Mus musculus = experiment: Antidiabetic activity in ICR mouse assessed as reduction in blood glucose AUC at 10 mg/kg, po administered as single dose followed by glucose challenge measured upto 120 mins by OGTT relative to control; format: functional; set-up: scale not given: the % may be the effect or the level left; details: time min <=120
Procedure, shortened: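 ICR mice were fasted overnight and dosed by oral gavage, with distilled water as vehicle, before an oral glucose load of 2 g/kg. Tail-tip blood was sampled at 0, 30, 60 and 120 min and glucose measured by the glucose oxidase method. AUC was compared with the vehicle group. n = 10 per group, mean ± SEM.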

Sequence of Voltage-gated inwardly rectifying potassium channel KCNH2 (Q12809 whole entry): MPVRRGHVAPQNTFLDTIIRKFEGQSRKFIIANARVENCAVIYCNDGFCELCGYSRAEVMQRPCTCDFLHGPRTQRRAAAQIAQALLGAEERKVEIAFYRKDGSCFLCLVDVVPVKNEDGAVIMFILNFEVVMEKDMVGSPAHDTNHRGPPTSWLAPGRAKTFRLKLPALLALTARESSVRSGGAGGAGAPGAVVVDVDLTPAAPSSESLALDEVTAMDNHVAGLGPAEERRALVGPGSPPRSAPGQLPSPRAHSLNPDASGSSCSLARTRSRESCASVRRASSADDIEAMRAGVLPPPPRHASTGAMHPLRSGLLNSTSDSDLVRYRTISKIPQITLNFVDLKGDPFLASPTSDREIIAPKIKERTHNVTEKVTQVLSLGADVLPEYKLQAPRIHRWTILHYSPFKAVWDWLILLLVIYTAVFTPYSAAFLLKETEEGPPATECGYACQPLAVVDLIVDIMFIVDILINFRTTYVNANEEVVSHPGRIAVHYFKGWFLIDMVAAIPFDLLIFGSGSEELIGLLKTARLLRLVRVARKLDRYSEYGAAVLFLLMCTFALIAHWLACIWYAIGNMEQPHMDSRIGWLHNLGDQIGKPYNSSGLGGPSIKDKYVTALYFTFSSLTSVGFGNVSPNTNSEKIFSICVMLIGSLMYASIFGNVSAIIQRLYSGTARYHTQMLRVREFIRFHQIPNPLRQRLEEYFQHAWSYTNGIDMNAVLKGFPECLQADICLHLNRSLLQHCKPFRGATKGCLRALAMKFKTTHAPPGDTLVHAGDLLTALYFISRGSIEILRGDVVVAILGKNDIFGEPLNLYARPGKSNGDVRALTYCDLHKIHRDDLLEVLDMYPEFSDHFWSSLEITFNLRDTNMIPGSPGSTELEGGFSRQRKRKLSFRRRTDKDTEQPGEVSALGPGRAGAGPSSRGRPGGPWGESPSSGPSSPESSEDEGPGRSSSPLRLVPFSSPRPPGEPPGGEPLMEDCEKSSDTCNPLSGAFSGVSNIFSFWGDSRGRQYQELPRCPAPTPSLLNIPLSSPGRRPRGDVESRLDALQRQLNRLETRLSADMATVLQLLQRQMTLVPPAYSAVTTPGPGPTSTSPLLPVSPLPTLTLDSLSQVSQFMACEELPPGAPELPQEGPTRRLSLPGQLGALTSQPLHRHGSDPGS

Structure (SMILES): CC#CCn1c(N2CCC[C@@H](N)C2)nc2c1c(=O)n(CCCN1CCN(c3nc(-c4ccccc4)no3)CC1)c(=O)n2C.Cl
- LD50 at 168 h [1]: > 1500 mg/kg
- IC50 (Vero): > 64 µg/mL
- bioavailability [2]: 42.4%
- AUC(0-t) at 24 h [3]: 623 ng·h/mL
- MRT inf [4]: 2.22 h
- remaining at 0.5 h, 10 µM [5]: 49.3%
- Activity [6]: Non-Toxic
- fraction unbound at 5 h, 5 µM [7]: 0.037
- fraction unbound at 5 h, 5 µM [8]: 0.04
- half-life [9]: 0.63 h
- AUC(0-inf) [10]: 167 ng·h/mL
- fraction unbound at 5 h, 5 µM [11]: 0.015
- fraction unbound at 5 h, 5 µM [12]: 0.039
- Tmax [13]: 1.33 h
- AUC(0-t) at 24 h [14]: 147 ng·h/mL
- half-life [15]: 1.08 h
- Cmax [16]: 416 ng/mL
- AUC(0-inf) [17]: 656 ng·h/mL
- Cmax [18]: 226 ng/mL
- Activity [19]: Non-Toxic
- Papp at 1 h, 50 µM [20]: 19.1 ×10⁻⁶ cm/s
- MRT inf [21]: 0.73 h
- IC50 [22]: 4.9 µM
- fraction unbound at 5 h, 5 µM [23]: 0.028

Structure (SMILES): COc1c(Nc2ccc(S(C)(=O)=O)nc2C)ncnc1OC1CCN(C(=O)OC(C)C)CC1 [ADP-597]
- Activity (Mus musculus): 19.9%
